The record followed here is ChEMBL document CHEMBL4813978 (Bioorg Med Chem Lett, 2021).

What is called EC50 is the concentration that produces a half-maximal response. A higher EC50 goes with lower potency in that assay. One may read the Ki as the dissociation constant of the complex between target and ligand, obtained from inhibition or displacement.

Data set [1] concerns the target T1, Muscarinic acetylcholine receptor M1 (Homo sapiens, UniProt P11229).
T1 sequence (P11229 whole entry): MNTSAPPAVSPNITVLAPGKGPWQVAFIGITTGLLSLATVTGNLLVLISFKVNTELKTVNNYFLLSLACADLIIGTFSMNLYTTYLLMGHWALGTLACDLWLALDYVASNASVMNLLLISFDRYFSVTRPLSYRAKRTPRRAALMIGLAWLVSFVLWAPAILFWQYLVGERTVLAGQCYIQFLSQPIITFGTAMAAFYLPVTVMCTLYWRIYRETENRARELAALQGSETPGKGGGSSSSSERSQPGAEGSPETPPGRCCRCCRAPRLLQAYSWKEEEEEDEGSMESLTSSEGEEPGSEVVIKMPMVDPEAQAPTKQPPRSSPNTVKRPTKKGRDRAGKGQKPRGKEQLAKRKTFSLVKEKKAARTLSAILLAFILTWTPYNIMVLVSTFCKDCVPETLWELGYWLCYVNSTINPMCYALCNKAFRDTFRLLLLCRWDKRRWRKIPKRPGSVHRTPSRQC
Nature of the data set: Agonist activity at muscarinic M1 receptor (unknown origin) expressed in CHO cells. In kind it is functional, cell-based.

Data set [2] addresses Muscarinic acetylcholine receptor M3 (Homo sapiens, UniProt P20309). Nature of the data set: Agonist activity at muscarinic M3 receptor (unknown origin) expressed in CHO cells. In kind it is functional, cell-based.
The target in data set [3] is T2, Muscarinic acetylcholine receptor M4 (Homo sapiens, UniProt P08173).
T2 sequence (P08173 whole entry): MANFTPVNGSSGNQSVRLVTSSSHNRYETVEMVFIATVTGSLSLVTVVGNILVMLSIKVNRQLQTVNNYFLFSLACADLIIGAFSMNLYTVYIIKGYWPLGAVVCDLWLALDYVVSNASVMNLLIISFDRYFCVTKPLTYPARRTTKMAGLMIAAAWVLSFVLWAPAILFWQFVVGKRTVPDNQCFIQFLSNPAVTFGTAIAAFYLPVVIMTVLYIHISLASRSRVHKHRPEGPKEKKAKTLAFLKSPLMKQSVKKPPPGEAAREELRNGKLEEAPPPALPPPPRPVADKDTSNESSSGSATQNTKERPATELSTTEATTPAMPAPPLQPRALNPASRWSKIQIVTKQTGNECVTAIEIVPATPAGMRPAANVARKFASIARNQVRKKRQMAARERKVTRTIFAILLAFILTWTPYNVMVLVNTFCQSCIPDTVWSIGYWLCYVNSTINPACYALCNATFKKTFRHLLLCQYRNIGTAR
Put plainly: Agonist activity at muscarinic M4 receptor (unknown origin) expressed in CHO cells. In kind it is functional, cell-based. The method, boiled down:
(§1)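 Agonist-mode EC50 with Emax. Emax given as mean ± SE of two or more experiments.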

The target of data set [4] is T3, Muscarinic acetylcholine receptor M2 (Homo sapiens, UniProt P08172).
T3 sequence (P08172 whole entry): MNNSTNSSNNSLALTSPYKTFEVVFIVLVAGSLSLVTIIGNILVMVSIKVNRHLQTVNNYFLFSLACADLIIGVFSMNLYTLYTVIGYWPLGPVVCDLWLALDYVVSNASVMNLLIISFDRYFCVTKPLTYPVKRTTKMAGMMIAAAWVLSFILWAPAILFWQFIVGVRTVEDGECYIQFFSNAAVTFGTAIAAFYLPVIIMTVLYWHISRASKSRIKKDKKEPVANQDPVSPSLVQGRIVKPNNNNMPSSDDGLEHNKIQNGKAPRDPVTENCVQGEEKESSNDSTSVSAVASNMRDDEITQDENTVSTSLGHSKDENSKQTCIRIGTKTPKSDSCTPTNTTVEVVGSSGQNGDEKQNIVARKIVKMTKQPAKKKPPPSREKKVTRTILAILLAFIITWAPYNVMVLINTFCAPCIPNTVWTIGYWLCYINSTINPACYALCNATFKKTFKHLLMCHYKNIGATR
Put plainly: Agonist activity at muscarinic M2 receptor (unknown origin) expressed in CHO cells. In kind it is functional, cell-based. The method, boiled down:
as §1

Data set [5] can be described thus: Glutathione reactivity of compound assessed as compound-dGSH conjugate formation incubated by fluorescence detector. In kind it is physicochemical. An outline of the steps:
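Test compounds incubated with dansyl-glutathione (dGSH) and a human hepatocyte microsome fraction. The test compound–dGSH conjugate was quantified by fluorescence detection and reported as μmol/L.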

The target in another data set is D(2) dopamine receptor (Homo sapiens, UniProt P14416). Put plainly: Antagonist activity at human D2 receptor expressed in CHO cells assessed as inhibition of dopamine-induced calcium accumulation. In kind it is functional, cell-based.
Sequence of D(2) dopamine receptor (P14416 whole entry): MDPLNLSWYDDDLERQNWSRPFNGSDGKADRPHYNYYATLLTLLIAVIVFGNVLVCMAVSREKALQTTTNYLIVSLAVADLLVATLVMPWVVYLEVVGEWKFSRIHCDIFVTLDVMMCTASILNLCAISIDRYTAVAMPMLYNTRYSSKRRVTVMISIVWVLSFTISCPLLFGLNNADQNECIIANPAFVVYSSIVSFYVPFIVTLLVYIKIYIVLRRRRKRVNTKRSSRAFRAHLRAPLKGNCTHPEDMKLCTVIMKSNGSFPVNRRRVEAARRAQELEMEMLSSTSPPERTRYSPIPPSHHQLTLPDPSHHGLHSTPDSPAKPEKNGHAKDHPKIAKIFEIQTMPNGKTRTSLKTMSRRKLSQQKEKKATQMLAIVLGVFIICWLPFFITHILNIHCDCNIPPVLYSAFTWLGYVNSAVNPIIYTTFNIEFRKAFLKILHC
Another data set addresses D(1A) dopamine receptor (Homo sapiens, UniProt P21728). Put plainly: Antagonist activity at human D1 receptor expressed in CHO cells assessed as inhibition of dopamine-induced calcium accumulation. In kind it is functional, cell-based.
Data set [6] in a line: Drug concentration in po dosed mouse brain measured after 1 hr. In kind it is ADME, organism-based. As to conditions: read-out: Drug uptake.
The nature of data set [7]: Ratio of drug level in brain to plasma in po dosed mouse after 1 hr. In kind it is ADME, organism-based. As to conditions: read-out: BPR.
Data set [8] in a line: Drug concentration in po dosed mouse plasma measured after 1 hr. In kind it is ADME, organism-based.

Bounds are passed on as bounds.

Sequence of D(1A) dopamine receptor (P21728 whole entry): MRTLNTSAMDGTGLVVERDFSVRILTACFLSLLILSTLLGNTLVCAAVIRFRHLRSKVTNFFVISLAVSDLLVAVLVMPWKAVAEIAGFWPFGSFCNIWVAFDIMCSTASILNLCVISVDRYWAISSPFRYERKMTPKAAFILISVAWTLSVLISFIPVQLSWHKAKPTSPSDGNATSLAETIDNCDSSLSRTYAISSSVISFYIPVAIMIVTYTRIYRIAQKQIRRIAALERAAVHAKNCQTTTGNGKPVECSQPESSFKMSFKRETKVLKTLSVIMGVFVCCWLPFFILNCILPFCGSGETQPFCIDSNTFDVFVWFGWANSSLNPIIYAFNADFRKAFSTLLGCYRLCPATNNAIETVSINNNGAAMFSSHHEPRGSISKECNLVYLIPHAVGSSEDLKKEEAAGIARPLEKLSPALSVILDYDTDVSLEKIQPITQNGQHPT
Sequence of Muscarinic acetylcholine receptor M3 (P20309 whole entry): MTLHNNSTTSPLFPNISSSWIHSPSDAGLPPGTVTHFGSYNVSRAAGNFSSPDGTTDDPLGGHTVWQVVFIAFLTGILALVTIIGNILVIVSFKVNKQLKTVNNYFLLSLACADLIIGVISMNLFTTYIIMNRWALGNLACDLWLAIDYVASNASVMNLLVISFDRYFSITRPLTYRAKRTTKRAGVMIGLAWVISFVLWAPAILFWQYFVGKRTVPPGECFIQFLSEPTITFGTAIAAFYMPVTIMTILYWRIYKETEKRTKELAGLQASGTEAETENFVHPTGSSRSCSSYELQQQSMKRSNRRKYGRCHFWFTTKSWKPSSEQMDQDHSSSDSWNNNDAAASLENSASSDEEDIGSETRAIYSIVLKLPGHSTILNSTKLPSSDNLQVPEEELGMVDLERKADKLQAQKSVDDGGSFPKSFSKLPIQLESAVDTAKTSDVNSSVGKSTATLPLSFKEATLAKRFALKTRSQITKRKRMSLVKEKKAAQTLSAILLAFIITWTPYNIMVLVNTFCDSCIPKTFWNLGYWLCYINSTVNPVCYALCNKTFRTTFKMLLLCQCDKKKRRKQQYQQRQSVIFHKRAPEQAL

For `CN1CC=C(C2=Nc3cc(Cl)ccc3Nc3ccccc32)CC1`, the EC50 was 0.35 µM in data set [1], 0.64 µM in data set [2], more than 10 µM in [3] and more than 10 µM in [4]. In data set [5], the Activity was 0.21 µmol/L.

For `CCc1ccc2c(c1)C(C1=C[C@H](C)N(C)CC1)=Nc1cc(Cl)ccc1N2`, the EC50 in [1] is more than 10 µM.

`Cc1ccc2c(c1)N=C(C1=C[C@H](C)N(C)CC1)c1cc(F)ccc1N2` came in with an EC50 in [1] of more than 10 µM.

For the compound `Fc1ccc2c(c1)C(C1=CCNCC1)=Nc1cc(Cl)ccc1N2`, the EC50 in data set [1], in [2], in data set [3] and in data set [4] was more than 10 µM in each case.

As to `CN1CC=C(C2=Nc3cc(Cl)ccc3Nc3ccc(F)cc32)CC1`, the EC50 in data set [1] is 4.7 µM; in [2], more than 10 µM; in data set [3] it was more than 10 µM; in data set [4], more than 10 µM. The Ki on D(2) dopamine receptor is 0.41 µM; at D(1A) dopamine receptor, 0.035 µM. Moreover, the Activity in data set [5] was determined as 0.3 µmol/L.

As to `CCN1CC=C(C2=Nc3cc(Cl)ccc3Nc3ccc(F)cc32)CC1`, the EC50 in [1] and in [3] was more than 10 µM in each case. For the same compound, on D(2) dopamine receptor, the Ki was 0.34 µM. The Activity in data set [5] was 0.27 µmol/L.

As for `COc1ccc2c(c1)C(C1=CCN(C)CC1)=Nc1cc(C)ccc1N2`, the EC50 in data set [1] and in data set [3] was more than 10 µM each time. At D(2) dopamine receptor, the Ki stood at 0.329 µM. In addition, in data set [5], the Activity is 0.07 µmol/L.

With `Cc1ccc2c(c1)N=C(C1=CCNCC1)c1cc(F)ccc1N2`, the EC50 in [1], in [2], in data set [3] and in [4] was more than 10 µM throughout. The concentration at 1 h in [6] was 63 nM.

As for `Cc1ccc2c(c1)N=C(C1=CCN(C)CC1)c1cc(C)ccc1N2`, the EC50 in data set [1] and in data set [3] was more than 10 µM in each case. In addition, the inhibition constant Ki is 0.694 µM on D(2) dopamine receptor and 0.057 µM at D(1A) dopamine receptor. Besides, in [5], the Activity worked out at 0.22 µmol/L.

On to `CCc1ccc2c(c1)C(C1=CCN(C)CC1)=Nc1cc(C)ccc1N2`, for which the EC50 in [1] and in data set [3] was more than 10 µM throughout.

Regarding `Cc1ccc2c(c1)N=C(C1=CCN(C)CC1)c1cc(F)ccc1N2`, the EC50 was 0.31 µM in [1], more than 10 µM in data set [2], more than 10 µM in data set [3] and more than 10 µM in data set [4]. The Kp at 1 h in [7] is 5.2. The figures for the concentration at 1 h in [6] and in data set [8] were 1840 nM and 360 nM, respectively.

As for `CN1CC=C(C2=Nc3cc(F)ccc3Nc3ccc(Cl)cc32)CC1`, the EC50 in data set [1] and in [3] was more than 10 µM throughout. Also, on D(2) dopamine receptor, the Ki came to 0.108 µM.

As for `CC(C)N1CC=C(C2=Nc3cc(Cl)ccc3Nc3ccc(F)cc32)CC1`, the EC50 in [1] and in data set [3] was more than 10 µM each time. For the same compound, the Activity in data set [5] amounted to 0.29 µmol/L.

For the compound `CN1CCN(C2=Nc3cc(Cl)ccc3Nc3ccccc32)CC1` [CLOZAPINE], the Activity in data set [5] was determined as 7.5 µmol/L.

Take `Clc1ccc2c(c1)N=C(N1CCNCC1)c1ccccc1N2` [N-DESMETHYLCLOZAPINE]: the EC50 in data set [1] is 0.048 µM; in data set [2], 0.67 µM; in data set [4] it was more than 10 µM. Also, the Ki at D(2) dopamine receptor came to 0.489 µM; on D(1A) dopamine receptor, 0.08 µM.
